Data: ChEMBL document CHEMBL1145833, “Studies on the synthesis and biological properties of non-carrier-added [(125)I and (131)I]-labeled arylalkylidenebisphosphonates: potent bone-seekers for diagnosis and therapy of malignant osseous lesions” (J Med Chem, 2003)
One block for each molecule: values may come before it.

Legend:
Conditions in all cases: in vivo
Mus musculus [1] = species: Mus musculus; assay: Distribution of compound in liver tissue of mice after 5 hr injection time was determined; assay type: ADME, organism-based
Summary of the method: (§1)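 Healthy athymic nude mice (balb/c nu/nu, 20–25 g, both sexes) received 50–400 KBq radioiodinated bisphosphonate in 100 µL phosphate buffer pH 6–7 by tail-vein injection. Three animals were sacrificed per time point. Tissues were excised, weighed and gamma-counted. Values are % injected dose per gram tissue, mean ± 1 SD, n = 3.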

Mus musculus [2] = species: Mus musculus; assay: Distribution of compound in lungs tissue of mice after 0.5 h injection time was determined; assay type: ADME, organism-based, Lung; summary of the method: as §1
Mus musculus [3] = species: Mus musculus; assay: Distribution of compound in lungs tissue of mice after 2 hr injection time was determined; assay type: ADME, organism-based, Lung; summary of the method: as §1
Mus musculus [4] = species: Mus musculus; assay: Distribution of compound in lungs tissue of mice after 24 hr injection time was determined; assay type: ADME, organism-based, Lung; summary of the method: as §1
Mus musculus [5] = species: Mus musculus; assay: Distribution of compound in lungs tissue of mice after 5 hr injection time was determined; assay type: ADME, organism-based, Lung; summary of the method: as §1
Mus musculus [6] = species: Mus musculus; assay: Distribution of compound in skull tissue of mice after 0.5 hr injection time was determined; assay type: ADME, organism-based; summary of the method: as §1
Mus musculus [7] = species: Mus musculus; assay: Distribution of compound in skull tissue of mice after 2 hr injection time was determined; assay type: ADME, organism-based; summary of the method: as §1
Mus musculus [8] = species: Mus musculus; assay: Distribution of compound in skull tissue of mice after 24 hr injection time was determined; assay type: ADME, organism-based; summary of the method: as §1
Mus musculus [9] = species: Mus musculus; assay: Distribution of compound in skull tissue of mice after 5 h injection time was determined; assay type: ADME, organism-based; summary of the method: as §1
Mus musculus [10] = species: Mus musculus; assay: Distribution of compound in spleen tissue of mice after 0.5 hr injection time was determined; assay type: ADME, organism-based; summary of the method: as §1
Mus musculus [11] = species: Mus musculus; assay: Distribution of compound in kidneys tissue of mice after 0.5 hr injection time was determined; assay type: ADME, organism-based, Kidney; summary of the method: as §1
Mus musculus [12] = species: Mus musculus; assay: Distribution of compound in kidneys tissue of mice after 2 hr injection time was determined; assay type: ADME, organism-based, Kidney; summary of the method: as §1
Mus musculus [13] = species: Mus musculus; assay: Distribution of compound in kidneys tissue of mice after 24 hr injection time was determined; assay type: ADME, organism-based, Kidney; summary of the method: as §1
Mus musculus [14] = species: Mus musculus; assay: Distribution of compound in kidneys tissue of mice after 5 hr injection time was determined; assay type: ADME, organism-based, Kidney; summary of the method: as §1
Mus musculus [15] = species: Mus musculus; assay: Distribution of compound in liver tissue of mice after 0.5 hr injection time was determined; assay type: ADME, organism-based; summary of the method: as §1
Mus musculus [16] = species: Mus musculus; assay: Distribution of compound in liver tissue of mice after 24 hr injection time was determined; assay type: ADME, organism-based; summary of the method: as §1
Mus musculus [17] = species: Mus musculus; assay: Distribution of compound in heart tissue of mice after 2 hr injection time was determined; assay type: ADME, organism-based; summary of the method: as §1
Mus musculus [18] = species: Mus musculus; assay: Distribution of compound in heart tissue of mice after 24 hr injection time was determined; assay type: ADME, organism-based; summary of the method: as §1
Mus musculus [19] = species: Mus musculus; assay: Distribution of compound in heart tissue of mice after 5 hr injection time was determined; assay type: ADME, organism-based; summary of the method: as §1
Mus musculus [20] = species: Mus musculus; assay: Distribution of compound in intestine tissue of mice after 0.5 hr injection time was determined; assay type: ADME, organism-based; summary of the method: as §1
Mus musculus [21] = species: Mus musculus; assay: Distribution of compound in intestine tissue of mice after 2 hr injection time was determined; assay type: ADME, organism-based; summary of the method: as §1
Mus musculus [22] = species: Mus musculus; assay: Distribution of compound in intestine tissue of mice after 24 hr injection time was determined; assay type: ADME, organism-based; summary of the method: as §1
Mus musculus [23] = species: Mus musculus; assay: Distribution of compound in intestine tissue of mice after 5 hr injection time was determined; assay type: ADME, organism-based; summary of the method: as §1
Mus musculus [24] = species: Mus musculus; assay: Distribution of compound in spleen tissue of mice after 2 hr injection time was determined; assay type: ADME, organism-based; summary of the method: as §1
Mus musculus [25] = species: Mus musculus; assay: Distribution of compound in spleen tissue of mice after 24 hr injection time was determined; assay type: ADME, organism-based; summary of the method: as §1
Mus musculus [26] = species: Mus musculus; assay: Distribution of compound in spleen tissue of mice after 5 h injection time was determined; assay type: ADME, organism-based; summary of the method: as §1
Mus musculus [27] = species: Mus musculus; assay: Distribution of compound in stomach tissue of mice after 0.5 hr injection time was determined; assay type: ADME, organism-based; summary of the method: as §1
Mus musculus [28] = species: Mus musculus; assay: Distribution of compound in stomach tissue of mice after 2 hr injection time was determined; assay type: ADME, organism-based; summary of the method: as §1
Mus musculus [29] = species: Mus musculus; assay: Distribution of compound in stomach tissue of mice after 24 hr injection time was determined; assay type: ADME, organism-based; summary of the method: as §1
Mus musculus [30] = species: Mus musculus; assay: Distribution of compound in stomach tissue of mice after 5 hr injection time was determined; assay type: ADME, organism-based; summary of the method: as §1
Mus musculus [31] = species: Mus musculus; assay: Distribution of compound in thyroid tissue of mice after 0.5 hr injection time was determined; assay type: ADME, organism-based, Thyroid gland
Summary of the method: (§2)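 Healthy athymic nude balb/c nu/nu mice (20–25 g) received 50–400 KBq radioiodinated bisphosphonate in 100 μL phosphate buffer, pH 6–7, by tail-vein injection. Three animals were sacrificed per time point. Thyroid-containing tissue was excised, weighed and gamma-counted. Values are % of injected dose, mean ± 1 SD of three mice.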

Mus musculus [32] = species: Mus musculus; assay: Distribution of compound in thyroid tissue of mice after 2 hr injection time was determined; assay type: ADME, organism-based, Thyroid gland; summary of the method: as §2
Mus musculus [33] = species: Mus musculus; assay: Distribution of compound in thyroid tissue of mice after 24 h injection time was determined; assay type: ADME, organism-based, Thyroid gland; summary of the method: as §2
Mus musculus [34] = species: Mus musculus; assay: Distribution of compound in thyroid tissue of mice after 5 h injection time was determined; assay type: ADME, organism-based, Thyroid gland; summary of the method: as §2
Mus musculus [35] = species: Mus musculus; assay: Distribution of compound in blood tissue of mice after 0.5 hr injection time was determined; assay type: ADME, organism-based; summary of the method: as §1
Mus musculus [36] = species: Mus musculus; assay: Distribution of compound in blood tissue of mice after 2 hr injection time was determined; assay type: ADME, organism-based; summary of the method: as §1
Mus musculus [37] = species: Mus musculus; assay: Distribution of compound in blood tissue of mice after 24 hr injection time was determined; assay type: ADME, organism-based; summary of the method: as §1
Mus musculus [38] = species: Mus musculus; assay: Distribution of compound in blood tissue of mice after 5 h injection time was determined; assay type: ADME, organism-based; summary of the method: as §1
Mus musculus [39] = species: Mus musculus; assay: Distribution of compound in femur tissue of mice after 0.5 hr injection time was determined; assay type: ADME, organism-based; summary of the method: as §1
Mus musculus [40] = species: Mus musculus; assay: Distribution of compound in femur tissue of mice after 2 hr injection time was determined; assay type: ADME, organism-based; summary of the method: as §1
Mus musculus [41] = species: Mus musculus; assay: Distribution of compound in femur tissue of mice after 24 hr injection time was determined; assay type: ADME, organism-based; summary of the method: as §1
Mus musculus [42] = species: Mus musculus; assay: Distribution of compound in femur tissue of mice after 5 hr injection time was determined; assay type: ADME, organism-based; summary of the method: as §1
Mus musculus [43] = species: Mus musculus; assay: Distribution of compound in heart tissue of mice after 0.5 hr injection time was determined; assay type: ADME, organism-based; summary of the method: as §1
Mus musculus [44] = species: Mus musculus; assay: Distribution of compound in liver tissue of mice after 2 h injection time was determined; assay type: ADME, organism-based; summary of the method: as §1

Injected (Mus musculus [1]): 0.94% | Injected (Mus musculus [2]): 1% | Injected (Mus musculus [3]): 0.35% | Injected (Mus musculus [4]): 0.06% | Injected (Mus musculus [5]): 0.1% | Injected (Mus musculus [6]): 10.28% | Injected (Mus musculus [7]): 7.64% | Injected (Mus musculus [8]): 7.13% | Injected (Mus musculus [9]): 6.16% | Injected (Mus musculus [10]): 0.35% | Injected (Mus musculus [11]): 8.23% | Injected (Mus musculus [12]): 3.68% | Injected (Mus musculus [13]): 1.06% | Injected (Mus musculus [14]): 2.26% | Injected (Mus musculus [15]): 2.98% | Injected (Mus musculus [16]): 0.23% | Injected (Mus musculus [17]): 0.26% | Injected (Mus musculus [18]): 0.04% | Injected (Mus musculus [19]): 0.07% | Injected (Mus musculus [20]): 0.37% | Injected (Mus musculus [21]): 0.28% | Injected (Mus musculus [22]): 0.28% | Injected (Mus musculus [23]): 0.24% | Injected (Mus musculus [24]): 0.26% | Injected (Mus musculus [25]): 0.1% | Injected (Mus musculus [26]): 0.12% | Injected (Mus musculus [27]): 1.14% | Injected (Mus musculus [28]): 1.12% | Injected (Mus musculus [29]): 0.05% | Injected (Mus musculus [30]): 0.23% | Injected (Mus musculus [31]): 0.21% | Injected (Mus musculus [32]): 0.14% | Injected (Mus musculus [33]): 0.02% | Injected (Mus musculus [34]): 0.06% | Injected (Mus musculus [35]): 2.22% | Injected (Mus musculus [36]): 0.31% | Injected (Mus musculus [37]): 0.03% | Injected (Mus musculus [38]): 0.11% | Injected (Mus musculus [39]): 18.8% | Injected (Mus musculus [40]): 21.16% | Injected (Mus musculus [41]): 15.25% | Injected (Mus musculus [42]): 10% | Injected (Mus musculus [43]): 0.9% | Injected (Mus musculus [44]): 2.14%
SMILES: O=P(O)(O)C(Cc1cccc(I)c1)P(=O)(O)O

Injected (Mus musculus [4]): 0.67% | Injected (Mus musculus [8]): 0.91% | Injected (Mus musculus [13]): 0.4% | Injected (Mus musculus [16]): 5.57% | Injected (Mus musculus [18]): 0.19% | Injected (Mus musculus [22]): 0.1% | Injected (Mus musculus [25]): 2.49% | Injected (Mus musculus [29]): 0.07% | Injected (Mus musculus [33]): 0.02% | Injected (Mus musculus [37]): 0.18% | Injected (Mus musculus [41]): 1.39%
SMILES: O=P(O)(O)C(NCCc1cccc(I)c1)P(=O)(O)O
